Reference: ChEMBL document CHEMBL1139344, “Antagonists of the human A(2A) adenosine receptor. 4. Design, synthesis, and preclinical evaluation of 7-aryltriazolo[4,5-d]pyrimidines” (J Med Chem, 2009)
Converted amounts (≈) assume the structure as drawn. The source made the active and inactive calls. The calls are words filed in the database; no cut-off is given here.

Legend:
[1] = Solubility at neutral pH; assay type: physicochemical
Adenosine receptor A2a = Adenosine receptor A2a (Homo sapiens, UniProt P29274); test: Displacement of radioligand from human recombinant adenosine A2A receptor at 21 degC after 90 mins by cell-based microplate scintillation counting
Adenosine receptor A1 = biological target: T1, Adenosine receptor A1 (Homo sapiens, UniProt P30542); test: Displacement of radioligand from human recombinant adenosine A1 receptor at 21 degC after 90 mins by cell-based microplate scintillation counting
T1 sequence (P30542 whole entry): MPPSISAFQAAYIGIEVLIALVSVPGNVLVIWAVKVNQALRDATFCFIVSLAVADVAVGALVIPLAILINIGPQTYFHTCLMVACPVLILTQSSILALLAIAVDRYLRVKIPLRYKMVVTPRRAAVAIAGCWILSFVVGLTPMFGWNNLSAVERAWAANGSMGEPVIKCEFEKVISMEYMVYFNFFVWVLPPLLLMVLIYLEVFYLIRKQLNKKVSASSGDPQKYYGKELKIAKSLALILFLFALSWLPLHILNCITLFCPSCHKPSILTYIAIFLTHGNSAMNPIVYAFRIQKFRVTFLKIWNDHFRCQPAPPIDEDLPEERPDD

Adenosine receptor A2b = biological target: T2, Adenosine receptor A2b (Homo sapiens, UniProt P29275); test: Displacement of radioligand from human recombinant adenosine A2B receptor at 21 degC after 60 mins by cell-based microplate scintillation counting
T2 sequence (P29275 whole entry): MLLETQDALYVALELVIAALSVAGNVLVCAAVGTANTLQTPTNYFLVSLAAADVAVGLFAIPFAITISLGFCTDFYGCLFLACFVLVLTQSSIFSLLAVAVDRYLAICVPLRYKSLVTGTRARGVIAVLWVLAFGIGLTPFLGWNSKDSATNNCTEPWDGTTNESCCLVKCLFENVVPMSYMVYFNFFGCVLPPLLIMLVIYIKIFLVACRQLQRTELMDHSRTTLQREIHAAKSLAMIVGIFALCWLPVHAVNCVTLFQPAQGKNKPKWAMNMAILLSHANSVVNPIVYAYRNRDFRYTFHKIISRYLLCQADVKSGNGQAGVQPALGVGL

Adenosine receptor A3 = biological target: T3, Adenosine receptor A3 (Homo sapiens, UniProt P0DMS8); test: Displacement of radioligand from human recombinant adenosine A3 receptor at 21 degC after 60 mins by cell-based microplate scintillation counting
T3 sequence (P0DMS8 whole entry): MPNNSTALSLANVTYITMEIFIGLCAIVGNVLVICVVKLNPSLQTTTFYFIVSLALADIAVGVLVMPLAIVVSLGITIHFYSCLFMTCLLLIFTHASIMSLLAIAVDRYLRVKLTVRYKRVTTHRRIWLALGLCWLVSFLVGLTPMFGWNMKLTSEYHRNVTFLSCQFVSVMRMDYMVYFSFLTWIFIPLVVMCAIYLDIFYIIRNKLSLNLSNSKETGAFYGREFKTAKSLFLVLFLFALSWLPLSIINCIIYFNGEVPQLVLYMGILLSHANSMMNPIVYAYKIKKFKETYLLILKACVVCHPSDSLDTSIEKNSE

Mus musculus [2] = test: Reversal of haloperidol-induced hypolocomotion in po dosed TO mouse assessed as time spent for locomotor activity administered 120 mins prior to testing done for 60 mins; assay type: functional, organism-based
Procedure, shortened: (§1)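 Haloperidol (0.2 mg/kg ip) used to induce hypolocomotion; antagonist given orally over 0.01-10 mg/kg in mouse and rat; activity scored as time spent active during a 60 min session; p < 0.05 versus vehicle (+haloperidol) control; minimal effective dose taken as lowest active dose.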

Rattus norvegicus [3] = test: Reversal of haloperidol-induced hypolocomotion in po dosed Sprague-Dawley rat assessed as time spent for locomotor activity administered 15 mins prior to testing done for 60 mins; assay type: functional, organism-based; procedure, shortened: as §1
Rattus norvegicus [4] = test: Reversal of haloperidol-induced hypolocomotion in Sprague-Dawley rat assessed as time spent for locomotor activity at 1 mg/kg, po administered 120 mins prior to testing done for 60 mins; assay type: functional, organism-based; design: dose 1 mg/kg; procedure, shortened: as §1
Mus musculus [5] = test: Reversal of haloperidol-induced hypolocomotion in TO mouse assessed as time spent for locomotor activity at 0.3 mg/kg, po administered 15 mins prior to testing done for 60 mins; assay type: functional, organism-based; design: dose 0.3 mg/kg; procedure, shortened: as §1
Mus musculus [6] = test: Reversal of haloperidol-induced hypolocomotion in TO mouse assessed as time spent for locomotor activity at 1 mg/kg, po administered 15 mins prior to testing done for 60 mins; assay type: functional, organism-based; design: dose 1 mg/kg; procedure, shortened: as §1
[7] = Apparent permeability across human Caco-2 cell membrane; assay type: ADME, cell-based; conditions: read-out: permeability
[8] = Half life in Sprague-Dawley rat at 2 mg/kg, iv; assay type: ADME, organism-based; design: dose 2 mg/kg, route intravenous; conditions: in vivo
[9] = Oral bioavailability in Sprague-Dawley rat; assay type: ADME, organism-based; conditions: in vivo
Brain = test: Drug uptake in Sprague-Dawley rat brain at 2 mg/kg, iv; assay type: ADME, organism-based; design: dose 2 mg/kg, route intravenous; conditions: in vivo
Procedure, shortened: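 Male Sprague-Dawley rats dosed intravenously at 2 mg kg^-1; brain uptake calculated as brain/plasma AUClast ratio.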

[10] = Tmax in Sprague-Dawley rat at 2 mg/kg, iv; assay type: ADME, organism-based; design: dose 2 mg/kg, route intravenous; conditions: in vivo
[11] = biological target: Voltage-gated inwardly rectifying potassium channel KCNH2 (Homo sapiens, UniProt Q12809); test: Binding affinity to human ERG at 30 uM by patch clamp technique
Procedure, shortened: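 hERG potassium channel examined by patch clamp at concentrations up to 30 µM, the maximal concentration reached in the protocol; response compared with vehicle alone.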

Mus musculus [12] = test: Toxicity in mouse at 100 mg/kg administered for 4 days; assay type: organism-based; design: dose 100 mg/kg; conditions: in vivo, 96 h
Mus musculus [13] = test: Reversal of haloperidol-induced hypolocomotion in TO mouse assessed as time spent for locomotor activity at 30 mg/kg, po administered 15 mins prior and measured for 60 mins; assay type: functional, organism-based; design: dose 30 mg/kg
Rattus norvegicus [14] = test: Reversal of haloperidol-induced hypolocomotion in Sprague-Dawley rat assessed as time spent for locomotor activity at 30 mg/kg, po administered 120 mins prior and measured for 60 mins; assay type: functional, organism-based; design: dose 30 mg/kg
Liver microsomes = test: Metabolic stability in rat liver microsomes after 30 mins; assay type: ADME, Microsome; conditions: 0.5 h
Procedure, shortened: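 Turnover by rodent liver microsomes measured as percent turnover after 30 min.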

[15] = Aqueous solubility in phosphate buffered saline; assay type: physicochemical
Homo sapiens [16] = species: Homo sapiens; test: Selectivity for human recombinant adenosine A2A receptor over human recombinant adenosine A1 receptor by cell-based assay
Homo sapiens [17] = species: Homo sapiens; test: Selectivity for human recombinant adenosine A2A receptor over human recombinant adenosine A3 receptor by cell-based assay
Homo sapiens [18] = species: Homo sapiens; test: Selectivity for human recombinant adenosine A2A receptor over human recombinant adenosine A2B receptor by cell-based assay

Adenosine receptor A2a, sequence (P29274 whole entry): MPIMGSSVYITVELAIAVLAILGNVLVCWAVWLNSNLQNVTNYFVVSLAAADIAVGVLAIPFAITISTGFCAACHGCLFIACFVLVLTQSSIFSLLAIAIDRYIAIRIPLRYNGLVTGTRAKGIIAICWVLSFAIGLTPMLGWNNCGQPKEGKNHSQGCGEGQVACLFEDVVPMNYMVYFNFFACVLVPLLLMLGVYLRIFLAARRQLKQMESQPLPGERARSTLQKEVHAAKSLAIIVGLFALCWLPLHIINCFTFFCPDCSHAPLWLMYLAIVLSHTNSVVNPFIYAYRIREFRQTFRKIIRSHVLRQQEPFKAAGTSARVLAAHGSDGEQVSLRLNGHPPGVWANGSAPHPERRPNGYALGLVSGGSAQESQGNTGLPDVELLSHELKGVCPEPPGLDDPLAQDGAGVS
Voltage-gated inwardly rectifying potassium channel KCNH2, sequence (Q12809 whole entry): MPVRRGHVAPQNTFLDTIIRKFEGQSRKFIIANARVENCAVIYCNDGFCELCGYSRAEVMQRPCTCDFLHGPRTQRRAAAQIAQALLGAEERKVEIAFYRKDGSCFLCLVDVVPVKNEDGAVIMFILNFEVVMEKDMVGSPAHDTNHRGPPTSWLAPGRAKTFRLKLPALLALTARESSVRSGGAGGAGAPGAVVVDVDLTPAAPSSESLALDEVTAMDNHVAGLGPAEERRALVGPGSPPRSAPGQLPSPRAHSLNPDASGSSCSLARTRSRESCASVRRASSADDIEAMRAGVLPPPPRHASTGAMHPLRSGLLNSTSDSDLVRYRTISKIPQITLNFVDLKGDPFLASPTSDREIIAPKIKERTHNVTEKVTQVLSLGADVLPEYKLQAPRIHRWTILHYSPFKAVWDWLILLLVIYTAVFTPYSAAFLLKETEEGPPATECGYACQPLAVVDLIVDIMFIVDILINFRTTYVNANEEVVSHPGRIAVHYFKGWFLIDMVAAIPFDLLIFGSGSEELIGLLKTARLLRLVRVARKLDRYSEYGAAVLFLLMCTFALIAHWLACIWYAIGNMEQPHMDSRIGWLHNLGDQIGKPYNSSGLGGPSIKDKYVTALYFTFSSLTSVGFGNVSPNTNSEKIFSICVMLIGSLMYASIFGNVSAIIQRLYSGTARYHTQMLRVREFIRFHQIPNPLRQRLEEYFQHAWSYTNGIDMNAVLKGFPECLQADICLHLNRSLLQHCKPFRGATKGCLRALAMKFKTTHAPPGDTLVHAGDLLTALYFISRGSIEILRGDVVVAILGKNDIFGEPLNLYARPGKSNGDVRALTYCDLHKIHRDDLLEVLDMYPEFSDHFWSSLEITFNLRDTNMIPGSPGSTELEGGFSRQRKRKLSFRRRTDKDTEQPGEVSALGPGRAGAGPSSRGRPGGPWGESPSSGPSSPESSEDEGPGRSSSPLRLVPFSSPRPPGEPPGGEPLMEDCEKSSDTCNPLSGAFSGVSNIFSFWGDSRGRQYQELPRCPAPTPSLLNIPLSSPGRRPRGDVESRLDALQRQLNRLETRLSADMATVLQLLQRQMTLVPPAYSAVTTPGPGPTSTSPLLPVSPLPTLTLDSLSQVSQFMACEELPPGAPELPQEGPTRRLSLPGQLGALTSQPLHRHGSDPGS

SMILES | Ki (Adenosine receptor A2a) | Ki (Adenosine receptor A1) | Ki (Adenosine receptor A2b) | Ki (Adenosine receptor A3) | Activity (Mus musculus [2]) | Activity (Rattus norvegicus [3]) | further results
CS(=O)(=O)O.Cc1cc(Cn2nnc3c(-c4ccco4)nc(N)nc32)ccc1N |  |  |  |  |  |  | solubility [1]: 36 mg/mL
CC(C)c1cc(Cn2nnc3c(-c4ccco4)nc(N)nc32)ccc1N | 1.5 nM | 50 nM | 397 nM | 251 nM | inactive | inactive | 
Cc1cc(Cn2nnc3c(-c4ccco4)nc(N)nc32)ccc1N.Cl.Cl |  |  |  |  |  |  | solubility [1]: 18 mg/mL
CCc1cc(Cn2nnc3c(-c4ccco4)nc(N)nc32)ccc1N | 1 nM | 26 nM | 118 nM | 221 nM | inactive | inactive | 
Nc1nc(-c2ccco2)c2nnn(Cc3ccccn3)c2n1 | 12 nM | 1120 nM | 258 nM | 1080 nM | inactive | inactive | 
CCn1c(=O)c2c(nc(/C=C/c3ccc(OC)c(OC)c3)n2C)n(CC)c1=O |  |  |  |  |  |  | Activity (Rattus norvegicus [4]): Active; Activity (Mus musculus [5]): Active
Nc1cccc(Cn2nnc3c(-c4ccco4)nc(N)nc32)c1 | 2.5 nM | 131 nM | 270 nM | 792 nM |  |  | Activity (Mus musculus [6]): Active
Cc1cc(Cn2nnc3c(-c4ccco4)nc(N)nc32)ccc1N [VIPADENANT] |  |  |  |  |  |  | Papp [7]: 11 ×10⁻⁶ cm/s; half-life [8]: 2 h; bioavailability [9]: 35%; Drug uptake (Brain): 57%; Tmax [10]: 0.5 h; Activity [11]: Not Active; Activity (Mus musculus [12]): Non-toxic
Nc1nc(-c2ccco2)c2nnn(Cc3ccc(F)cc3F)c2n1 | 2 nM | 118 nM | 226 nM | 1180 nM |  |  | Activity (Mus musculus [13]): inactive; Activity (Rattus norvegicus [14]): inactive; Stability (Liver microsomes): Stable; solubility [15]: 30 µM (≈ 9.85 µg/mL); fold change (FC) (Homo sapiens [16]): > 50; fold change (FC) (Homo sapiens [17]): > 50; fold change (FC) (Homo sapiens [18]): > 50
